Measured values as given in ChEMBL document CHEMBL4513216, “Probing the Open Global Health Chemical Diversity Library for Multistage-Active Starting Points for Next-Generation Antimalarials” (ACS Infect Dis, 2020).

Test: Toxicity liver stage against HepG2, at 10uM
Type: cell-based
Set-up: test concentration 10 uM, cell line HepG2-A16-CD81EGFP
Details: human, HepG2-A16-CD81EGFP cells; read-out: INHIBITION
Method in brief: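 Uninfected HepG2-A16-CD81EGFP cells, 3 × 10^3 per well, 1536-well, plated on prespotted compound at 10 μM final, parasite-free screening media added to match infected plates; puromycin 10 μM positive, DMSO 0.5% negative; run in parallel with 48 h PbLuc assay at 37 °C, 5% CO2; viability by CellTiter-Glo luminescence, normalized to controls.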

SMILES | cytotoxicity at 10 µM [%]
CC(=O)c1c(N(C)C)ccnc1C(F)(F)F | 1.1
O=C(C1CC(c2ccccc2)=NO1)N1CCc2ccccc21 (stereo not drawn) | -0.643
O=C1C[C@@H]2CCN(Cc3ccccc3)C[C@@H]2CCN1c1ccccc1 | 3.16
CC(C)NC(=O)NC[C@H]1OC[C@@H](NCc2ccc(F)cc2)[C@@H]1O | 2.07
COC(=O)c1cccc(C(=O)N2CCN(c3cc(C)ccc3C)CC2)n1 | 7.8
Cc1nnc(SC2CCc3ccccc3NC2=O)o1 (stereo not drawn) | 1.35
COc1ccc(CCNC(=O)NC2CC(=O)N(c3ccccc3)C2)cc1 (stereo not drawn) | -48
CCNC(=O)N1CC(c2nc(Cc3ccccc3)no2)C1 | -2.98
COc1ccc(CNC(=O)NCc2cc(C)oc2C)cc1 | -6
COc1cc(N2CCC3(CC2)CC(N2CCOCC2)CO3)ncn1 (stereo not drawn) | 3.44
CN(C)CC(=O)N1Cc2cc(-c3cc[nH]n3)ccc2C1c1cnco1 (stereo not drawn) | 21.4
CCN1C(=O)C2(CCOCC2)c2cc(NC(=O)COC)ccc21 | -0.82
O=C1CCCN1Cc1ncn2c1CN(C(=O)NC1CCCCC1)CCC2 | -150
O=C(C1CCOCC1)N1CCO[C@H]2[C@@H](OCC3CC3)CC[C@@H]21 | -6.22
Cc1noc(-c2ccc(N3CCCC(C(=O)O)C3)nc2)n1 (stereo not drawn) | -2.38
COc1ccccc1C1CC(=O)Nc2c1c(=O)[nH]n2C(C)C (stereo not drawn) | -4.08
COc1cc(N2C[C@H]3OCC[C@H]3[C@H](C(=O)NC3CC3)C2)ncn1 | -8.83
Cc1ccsc1CNCCCOc1ccccn1 | -0.575
Cc1ccc(-c2snnc2C(=O)NCCCO)cc1 | 6.67
O=C(COCc1nc(-c2ccncc2)no1)N1CCCCC1 | 5.4
O=C(c1cc(-c2cccnc2)[nH]n1)N1CCCC(c2cnccn2)C1 (stereo not drawn) | 6.21
O=C(NCC1(O)COCCN(Cc2cccc(O)c2)C1)c1cscn1 (stereo not drawn) | -2.28
O=C(O)c1cncc(Cc2cccc(F)c2)c1 | 5.31

SMILES | cytotoxicity at 10 µM [%]
Cc1cc(-c2cnc(C)nc2CN(C)C(=O)c2cc(C3CC3)on2)on1 | -20
COc1cccc(CN2CCOC(c3cnccn3)C2)c1F (stereo not drawn) | 8.63
Cc1ccc(S(=O)(=O)NC(=O)CCc2ccco2)cc1N(C)C | -0.845
CCCS(=O)(=O)C(C)C(=O)Nc1ccc2oc(C3CC3)nc2c1 (stereo not drawn) | 5.3
Brc1ccc(NCCCOC2CCOCC2)nc1 | 1.52
CS(=O)(=O)c1ccc(Cl)c(C(=O)NCCC2=CCCCC2)c1 | 8.17
O=C1CC2(CCSC2)C(=O)N1Cc1coc(-c2ccc(F)cc2)n1 (stereo not drawn) | 6.88
N#Cc1ccccc1CN1CCC(CN2CCOCC2)C1 (stereo not drawn) | -4.5
CNS(=O)(=O)c1ccc(C(=O)NCc2ccnc(OC)c2)cc1 | 2.86
CC(NCc1cnc(N2CCOCC2)s1)c1ccc(Cl)s1 (stereo not drawn) | -9.02
Cn1c(SCc2noc(-c3ccsc3)n2)nnc1C1CCS(=O)(=O)C1 (stereo not drawn) | 3.39
Cc1cccc(CN(Cn2nc(C)c3c(C)onc3c2=O)C2CC2)c1 | 1.33
Cc1nn(CC(O)CN2CCC(C)CC2)c(=O)c(C#N)c1C (stereo not drawn) | 5.84
CC(C)C(C)NC(=O)Nc1ccc(CC(N)=O)cc1 (stereo not drawn) | -3.36
CCCc1n[nH]c(C2CN(C(=O)CCCn3ccnc3)CCO2)n1 (stereo not drawn) | -5.39
COc1ncc(C)cc1NC(=O)COCC(F)(F)F | -5.42
Cc1nnc(CN2CCC(Oc3ccc(C)c(C)c3)CC2)o1 | 7.27
CNC(=O)c1ccc(=O)n(Cc2csc(N(C)C(C)=O)n2)c1 | 0.138
OC(CN(Cc1ccccc1)Cc1ccncc1)c1ccco1 (stereo not drawn) | 24.7
O=c1oc(-c2ccc(F)cc2)nn1CCc1ccncc1 | -3.57
Cc1cn2nc(Sc3nnnn3C)sc2n1 | 17.3
CC(SCC(=O)N(C)CC(=O)NC1CC1)c1ccc(F)c(F)c1 (stereo not drawn) | -0.369
CC(=O)Nc1ccc(CNC2CCCSC2)cc1 (stereo not drawn) | -10.5

SMILES | cytotoxicity at 10 µM [%]
Cc1noc(C)c1CCC(=O)N1CCn2cccc2C1C (stereo not drawn) | -0.376
CN(C)S(=O)(=O)c1ccc(CN2CCC(C(N)=O)CC2)o1 | 0.214
O=C(NCCCn1cccn1)c1csc2c1CCCC2 | -10.2
CN(CCc1ccccn1)c1cnn(C)c(=O)c1Br | -5.03
Cc1nnc(-c2cccc(C#N)c2)n1C1CCCN(C(C)C)C1=O (stereo not drawn) | -6.74
Cc1cnn(CCNCC(=O)NC(c2ccccc2)c2ccccc2)c1 | -5.73
O=S(=O)(Cc1ccccc1)NCc1ccnc(O)c1 | -1.2
O=C(NCc1cccnc1)C1=NN(c2ccccc2)C(=O)CN1 | 12.3
COC(=O)CCNC(=O)C1CC(=O)N(C2CCCC2)C1 (stereo not drawn) | -22.9
CSC(C)(C)CNC(=O)NC1CCSCC1 | 17.5
N#Cc1cccnc1NCCNC(=O)N1CCCSCC1 | -10.8
N#Cc1ncn(CC(=O)Nc2cc(Cl)ccc2F)n1 | -2.75
CC(=O)N1CCN(S(=O)(=O)c2ccc(C)c(F)c2)CC1 | -9.42
CCc1nnc2n1CC(CNCc1ccncc1)CC2 (stereo not drawn) | -15.1
O=C(NCC(O)c1ccccc1Cl)c1cccc(-n2cnnn2)c1 (stereo not drawn) | -15.6
Cc1noc(C)c1CN1C[C@H]2CNC[C@H]2C1 | 6.62
O=C(NCC1CC1)C1=NOC2(CCN(S(=O)(=O)c3ccc(F)cc3)C2)C1 (stereo not drawn) | 3.25
CN(C)C[C@@H]1CN(C(=O)Cc2ccccc2)C[C@@H]1CO | -1.07
COc1cccc2c1OCC(CNC(=O)Cc1cnccn1)C2 (stereo not drawn) | -145
COc1cccc(S(=O)(=O)N2CCCCC2CCN2CCCC2=O)c1 (stereo not drawn) | 7.12
Cc1ccc(C(NC(=O)CCCN2CCCCC2)C(=O)O)cc1 (stereo not drawn) | 2.87
Cc1cc(C)c(Cn2cncn2)cc1CN1CC[C@H](CO)[C@@H](O)C1 | -5.42
O=C(NC1CC(=O)N(C2Cc3ccccc3C2)C1)c1cc[n+]([O-])cc1 (stereo not drawn) | -1.03

SMILES | cytotoxicity at 10 µM [%]
CCn1c(-c2ccccc2)nn(CC(=O)NCCc2ccc(C)o2)c1=O | -0.545
Clc1cc(NCc2ncc[nH]2)nc2[nH]ccc12 | 6.68
N#Cc1cc2c(=O)n(CC(O)c3cccc(O)c3)ccc2[nH]c1=O (stereo not drawn) | 2.86
Cc1cn2cc(C(=O)NC3CCCN(c4ncccn4)C3)ccc2n1 (stereo not drawn) | 12.1
CC(Cc1cn(CCc2nnn[nH]2)nn1)c1ccccc1 (stereo not drawn) | 3.78
CC(C)NC(=O)CN1CCN(CC2CCOc3ccccc3C2)CC1 (stereo not drawn) | -1.72
Cc1nccc(N2CCC(Cc3cccc(C(=O)O)c3)CC2)n1 | -135
CCS(=O)(=O)N[C@H]1CN(Cc2noc(COC)n2)C[C@@H]1C1CC1 | -3.22
CN(Cc1nncn1-c1cccc(C(F)(F)F)c1)S(C)(=O)=O | 3.01
O=C(c1cccc(CO)n1)N1CCOC(c2ccc(Cl)c(Cl)c2)C1 (stereo not drawn) | -10.4
O=C(O)[C@@H]1CN(C(=O)c2cc(C3CC3)n[nH]2)C[C@H]1c1cccc(F)c1 | -9
COc1ccc2c(c1)CCN(CCC(=O)O)CC2 | -9.21
CCN(CC)S(=O)(=O)N(CC)Cc1ccc2c(c1)OCCO2 | 4.66
COC(=O)C(NC(=O)CCOC(C)C)c1cc(F)ccc1F (stereo not drawn) | -4.11
Cc1nc(C)c(CN2CCC(N(C)Cc3noc(C4CC4)n3)C2)s1 (stereo not drawn) | -20
O=C(CN1CC(n2cccn2)C1)NCCc1ccc(F)cc1 | -14.3
Cc1ccc(NC2CCN(C(=O)C(C)n3cncn3)CC2)nn1 (stereo not drawn) | -14.2
CCc1noc(C)c1C(=O)N1CCCC(n2nc(C)nc2C)C1 (stereo not drawn) | -7.01
O=C(CCc1ccccc1Cl)NS(=O)(=O)c1ccc2c(c1)OCCO2 | -6.69
Cn1ncc2c(=O)[nH]c(CN3CCCC3c3ccccc3Cl)nc21 (stereo not drawn) | -4.8
Cc1ccc(C(=O)N2CCN(CC(C)O)CC2)cc1S(C)(=O)=O (stereo not drawn) | -2.96
CCc1nnc2n1CCN(C(=O)c1ccc(-c3ccco3)[nH]c1=O)C2 | -11.5
Cc1nc(C)n(CC2CCCN(CCOc3ccc(C#N)cc3)C2)n1 (stereo not drawn) | -1.55

SMILES | cytotoxicity at 10 µM [%]
Fc1cccc(-n2ccc(CN3CCCC3Cn3cncn3)n2)c1 (stereo not drawn) | -9.43
Cc1cnn(CC2CCCN2C(=O)c2n[nH]c3ccccc23)c1 (stereo not drawn) | -9.93
Cc1nc(C2CCCN(C(=O)c3ccc(N4CCCC4)nn3)C2)no1 (stereo not drawn) | -13.6
Cn1cnc2c1CCN(Cc1csc(C3CCCC3)n1)C2 | -12.3
COCCOc1ncccc1C(=O)N1CCCC(n2ccnc2C)C1 (stereo not drawn) | -7.52
CCN(CC)C(=O)c1ccc(-n2ncc(C#N)c2N)cc1 | 0.796
CCOc1ncccc1NC(=O)NC1CCN(c2ncccn2)CC1 | -33.3
Cc1nn(C)c(C)c1C1CCCN1Cc1nc2ccccc2o1 (stereo not drawn) | -20.6
CC(=O)N(Cc1ncc(C)o1)C1CCN(Cc2ccccc2F)C1 (stereo not drawn) | -8.08
C1CC(NCc2nnc(C3CC3)o2)CN(Cc2noc(C3CC3)n2)C1 (stereo not drawn) | -19
O=C(NCCC(=O)N1CCCc2ccccc21)c1cc(F)cc(F)c1 | -6.14
CC(C)c1nc(CN2CCCC(O)C2)cs1 (stereo not drawn) | -7.13
CCc1noc(CN2CCN(C(=O)c3ccccn3)CC2)n1 | -0.775
CCOC(=O)N1CCC2(CCNC2)C1 (stereo not drawn) | 2.14
CN1C(=O)C2(CCN(Cc3nccn3C)CC2)c2ccccc21 | 1.49
O=C1CCC2(CCCN(Cc3ccccc3F)C2)N1CC1CC1 (stereo not drawn) | 6.06
Cc1cccc(CN2C(=O)CCC23CCNCC3)n1 | 0.758
CN1CCc2c(CNC(=O)c3nccn3C)cncc2C1 | -95.7
CC(C)OC(=O)N1C[C@@H]2CC[C@H]1CN(Cc1cccnc1)C2 | 0.189
O=C(CC1[C@H]2CN(Cc3ccncc3)C[C@@H]12)N1CCCC1 (stereo partly drawn) | 2.58
C=Cc1cccc(CN2C[C@@H]3CC[C@H]2CN(Cc2c(C)noc2C)C3)c1 | -6.58
